APJ antag: antagonists of human apelin receptor APJ, primary screen, CHO-K1 cells, beta-arrestin complementation, luminescence; inhibition, % at 20 µM; hit rate 0.32% among 330,000; AID 2521, 2010;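 active means inhibition above about 40% at 20 µM, limit read from the data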;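 further: cells challenged with 10 nM apelin-13 agonist together with compound; plate controls were apelin-13 plus DMSO wells for no effect and DMSO wells lacking apelin-13 for full effect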
EBI2 antag: EBI2 receptor antagonists, beta-arrestin recruitment, primary screen, cell-based, luminescence, 7a,25-OHC stimulation, uHTS. 7a,25-OHC stimulated. G-protein coupled receptor 183 (Homo sapiens), P32249. hit rate 0.81% among 360,000. inhibition, % at 5 µM. AID 651636, 2012; in the data active means inhibition above about 38%;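 further: enzyme fragment complementation signal reports receptor beta-arrestin coupling in cells; 0% = agonist plus DMSO wells and 100% = wells without agonist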
APJ agonist: agonists of human apelin receptor APJ, primary screen, CHO-K1 cells, PathHunter beta-arrestin, luminescence. P35414. 0% DMSO wells, 100% apelin. activation, % at 20 µM. hit rate 0.11% among 330,000. AID 2520, 2010;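 active means activation more than six SD over the plate average, tested at 20 µM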;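 further: 0% = DMSO alone and 100% = apelin-13 at 10 nM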
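Material: engineered CHO-K1 APJ arrestin reporter cells; amount: 1000 CHO-K1 reporter cells seeded per well; incubation: compound stimulation 90 min at 25 °C, detection 60 min; signal: luminescent beta-gal fragment complementation, chemiluminescent substrate; read-out basis: APJ agonist activity; controls: DMSO-only wells as negative, 10 nM Apelin-13 as positive control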
CCR6 antagonist: CCR6 receptor antagonists, primary screen, cell-based, CHO-K1, luminescence, beta-arrestin, uHTS | CHO-K1 CCR6 PathHunter beta-arrestin, CCL20-stimulated | inhibition, % at 20 µM | hit rate 0.49% among 340,000;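 active means compounds whose inhibition of the agonist-driven luminescence signal at 20 µM reaches about 50%, limit read from the data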;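 further: cells stimulated with CCL20 at 14 nM final; plate controls were DMSO with CCL20 for no effect and DMSO without agonist for full effect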
CXCR6 inh: CXCR6 receptor inhibitors, primary screen, cell-based, beta-arrestin, luminescence, CHO-K1 PathHunter, 1536-well | inhibition, % at 20 µM | hit rate 0.36% among 360,000 | AID 602244, 2012; in the data active means inhibition above about 34%, passing the limit was not always enough;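 further: antagonist mode with CXCL16 agonist at 10 nM final; 0% = 10 nM CXCL16 with DMSO and 100% = unstimulated wells without agonist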
Target sequence (O00574 whole entry, looked up): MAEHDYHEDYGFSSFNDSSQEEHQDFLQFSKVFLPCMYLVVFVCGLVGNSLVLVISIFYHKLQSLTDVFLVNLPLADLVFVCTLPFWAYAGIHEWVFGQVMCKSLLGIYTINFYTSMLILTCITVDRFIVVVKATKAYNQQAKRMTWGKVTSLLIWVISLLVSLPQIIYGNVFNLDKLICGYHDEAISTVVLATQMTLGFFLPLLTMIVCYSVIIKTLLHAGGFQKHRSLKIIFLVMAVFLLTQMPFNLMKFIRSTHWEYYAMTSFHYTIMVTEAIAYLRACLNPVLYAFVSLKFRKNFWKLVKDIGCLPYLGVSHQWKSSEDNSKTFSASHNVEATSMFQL
EBI2 antag conf: EBI2 antagonist hit retest, beta-arrestin, confirmation, cell-based, single concentration, luminescence, 7a,25-OHC stimulation. shares compounds with EBI2 antag. inhibition, % at 5 µM. hit rate 29% among 2,400. 7a,25-OHC antagonism;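 active means inhibition of at least 50%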
EBI2 ag: EBI2 agonist activity of antagonist hits, confirmation, counter-screen for EBI2 antagonist project, cell-based, single concentration, agonist mode, luminescence | shares compounds with EBI2 antag | EBI2-expressing cells, 60 min; 0% vehicle, 100% 7α,25-dihydroxycholesterol control | activation, % at 5 µM | 2,400 tested, under 10 active | AID 652000, 2013;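 active means activation of at least 50%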
bGal cs: E. coli beta-galactosidase enzyme inhibition, confirmation, counter-screen for EBI2 antagonist project, biochemical, luminescence, single concentration; AID 652176, 2013; hit rate 1% among 2,400; inhibition, % at 5 µM; shares compounds with EBI2 antag; purified beta-galactosidase, luminescent Galacton Star, 15 min;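 active means replicate-average signal at least 3 plate SD below neutral wells, shown as high inhibition, flagging enzyme-inhibiting false positives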;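 further: 0% = DMSO wells with enzyme and 100% = wells lacking enzyme; higher means stronger loss of beta-gal luminescence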
* marks the source's active call; other numbers are inactive results; x = no result given. This is a sample that favours compounds with a hit; in the whole collection about 1.5% have one here.

SMILES	APJ antag	EBI2 antag	APJ agonist	CCR6 antagonist	CXCR6 inh	EBI2 antag conf	EBI2 ag	bGal cs
O=[N+]([O-])c1ccccc1N/N=C/c1ccccc1	12	0	-3	27	11	x	x	x
COc1ccc([C@H]2CC(=O)C=C(c3cccc(C(C)C)c3)C2)cc1	-3	4	-4	23	6	x	x	x
Cc1ccc(Oc2nc3ccccn3c(=O)c2/C=C(\C#N)C(=O)Nc2c(C)n(C)n(-c3ccccc3)c2=O)c(C)c1	-5	63*	0	7	3	58*	2	3
CCOC(=O)C1CCN(c2cc3c(cc2NC(=O)c2ccc(OC)c(OC)c2)n(C)c(=O)n3C)CC1	5	24	-2	14	10	x	x	x
Cn1cccc1Cc1nnc(SCC(=O)NCCc2ccccc2)n1C	2	-6	-2	-5	-5	x	x	x
CCCC1(c2ccsc2)NC(=O)NC1=O (stereo unspecified)	x	-11	x	-15	-1	x	x	x
O=C(/C=C/c1cccnc1)c1ccc(NC(=O)c2cccc(Br)c2)cc1	18	-3	5	23	9	x	x	x
COc1ccc(OCC(=O)N2CCN(S(=O)(=O)c3ccc(Cl)cc3)CC2)cc1	9	71*	-7	14	1	58*	0	5
Cc1ccc(OCCNC(=O)c2cc(C(=O)NCCOc3ccc(C)cc3)cc([N+](=O)[O-])c2)cc1	-21	47*	2	2	4	30	-1	-20
Cc1ccc(C)c(S(=O)(=O)N2CCN(C(=O)c3ccc4ccccc4n3)CC2)c1	-9	50*	-4	11	2	41	1	4
Cc1[nH]c2ccc(-c3nnc(SCC(=O)N4CCCc5ccccc54)o3)cc2c1C	-11	51*	2	12	1	47	3	5
O=C(c1ccc(Cl)cc1)C1CCN(C(=O)c2ccc(F)cc2)CC1	4	49*	-1	11	-7	14	1	7
CC(OC(=O)CCCN=C1NS(=O)(=O)c2ccccc21)C(=O)Nc1ccccc1F (stereo unspecified)	-10	4	-8	5	-10	x	x	x
COc1cccc(OCC(O)CN2CCN(C(c3ccccc3)c3ccccc3)CC2)c1 (stereo unspecified)	-15	38*	1	0	0	16	-1	-11
O=C(N/N=C/c1ccc(Cl)cc1Cl)c1cccc(N2CCCC2=O)c1	-4	18	-3	0	-4	x	x	x
C[C@@H]1CN([C@H](C)CO)C(=O)CCCn2nncc2CO[C@@H]1CN(C)S(=O)(=O)c1ccccc1F	x	12	x	x	0	x	x	x
Cc1ccc(Sc2cc(NCCCO)c([N+](=O)[O-])c3nonc23)cc1	7	53*	-3	22	13	8	-1	-14
Clc1nssc1=Nc1ccc(Br)cc1	x	25	x	15	1	x	x	x
COc1cccc(C(=O)NC(=S)Nc2cccnc2)c1	21	-12	-5	34	23	x	x	x
O=C(NC(=S)Nc1ccc(N2CCOCC2)cc1)c1ccc(Cl)cc1	-4	6	3	-4	-2	x	x	x
COc1ccc(N/C(N)=N/c2nc(C)cc(C)n2)cc1	x	-11	x	x	-7	x	x	x
CCCCN(C)CCNC(=O)CN1C(=O)CSc2ccc(S(=O)(=O)N3CCOCC3)cc21	-5	-1	-3	4	0	x	x	x
CCN(CC(=O)NCc1cccs1)S(=O)(=O)c1ccc(F)c(F)c1F	-32	0	-6	4	-2	x	x	x
O=C(NNC1=C(C(=O)C(F)(F)F)CCC1)c1ccccc1O	-1	8	-5	-6	7	x	x	x
COc1ccc(NC(=O)c2cc3ccccc3o2)cn1	6	38*	-3	4	-2	19	1	7
SMILES	APJ antag	EBI2 antag	APJ agonist	CCR6 antagonist	CXCR6 inh	EBI2 antag conf	EBI2 ag	bGal cs
Cc1ccc(-c2nnc(SCC(=O)NNC(=O)COc3cccc(C)c3)n2C)cc1	-28	45*	-3	-19	-6	18	2	11
CC(=O)Nc1cccc(NC(=O)c2cc(-c3cccnc3)nc3ccc(Br)cc23)c1	2	-27	6	9	4	x	x	x
COc1cc2c(cc1OC)C(c1ccc(-c3ccc(Cl)cc3Cl)o1)=NCC2	-5	74*	-1	-1	-3	66*	-1	-17
C#Cc1ccc([C@H]2C=C(C(=O)N3CCN(Cc4ccc5c(c4)OCO5)CC3)O[C@@H](OCC)[C@@H]2CCCO)cc1	5	55*	5	10	-2	22	1	5
Cc1ccc(C(=O)Cn2c(C(=O)/C=C/c3ccccc3)nc3ccccc32)cc1	8	48*	2	22	17	36	0	7
CCOC(=O)/C=C/C(=O)OCC(=O)N1CCN(C(=O)c2ccco2)CC1	5	-2	12	0	-6	x	x	x
O=c1[nH]nc(CNc2ccc(OC(F)(F)F)cc2)c2ccccc12	23	52*	-1	21	0	29	-1	-7
Cc1ccc(/C=C/C(=O)NCCCc2ccccc2)cc1	15	49*	-1	22	12	39	-1	-2
O=C(/C=C/c1ccccc1)N1CCC(Cc2ccccc2)CC1	-4	90*	-2	9	-11	77*	-1	-20
CCOC(=O)N1CCN(C(=O)COc2ccc(Br)cc2Cl)CC1	8	62*	-1	16	6	28	1	2
CC(C)(C)c1cc(CCC(=O)NNC(=O)c2ccco2)cc(C(C)(C)C)c1O	-3	7	3	1	-6	x	x	x
N#C/C(=C\c1ccc(N2CCOCC2)o1)C(=O)NCCc1ccccc1	17	8	-3	7	7	x	x	x
O=C(COc1ccc(Br)cc1)N1CCN(c2ccc([N+](=O)[O-])c(N3CCCCC3)c2)CC1	8	77*	1	15	14	57*	-1	9
